# Assay outcomes deposited in PubChem by Johns Hopkins Ion Channel Center.
# Only some compounds are listed: those with a hit (about 3.7% of all), similar ones and a draw of the others.
# Kir21 inh: Kir2.1 (mouse) channel inhibition; P35561; HEK293-Kir2.1, FluxOR thallium flux fluorescence; active compounds read low; B-score at 10 µM; 0.85% of 310,000 active;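 active = fluorescence ratio B-score at or below minus 3 SD of library scores, with starting-brightness B-score within 2 SD, cut at about -4.2 in these data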;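 note: channel flux triggered by added potassium and thallium sulfate stimulus; B-score of peak minus minimum fluorescence over baseline after thallium stimulus; more negative B-score means stronger Kir2.1 block with less thallium influx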
# KCNQ1 block: blocks the human KCNQ1 potassium channel | P51787 | CHO-K1 KCNQ1, FluxOR thallium flux fluorescence; active compounds read high | B-score at 10 µM | 1.3% of 310,000 active | AID 2642;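 active = compounds whose thallium flux B-score, printed positive for inhibition, exceeds three library SD while starting fluorescence stays within three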;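 note: channel opened by potassium depolarization with thallium stimulus after 20 min compound exposure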
# hERG protect: shields human hERG channel from block by proarrhythmic agents; 0.51% of 310,000 active; CHO-hERG, FluxOR thallium flux, dofetilide IC70 present; activation (rescue from dofetilide block), less the hit threshold, % at 10 µM; AID 1511; Q12809;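 active = activation above the mean of controls blocked by dofetilide plus 5 SD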;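 note: thallium influx through hERG after potassium depolarization seen as dye fluorescence rise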
# KCNQ1 act: potentiates or activates the human KCNQ1 potassium channel | CHO-K1 KCNQ1, thallium flux FluxOR fluorescence; active compounds read high | 0.35% of 310,000 active | P51787 | B-score at 10 µM;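 active = fluorescence ratio B-score, a plate-corrected score, at least three library SD, with initial intensity B-score within 5 SD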
#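 Assay system: CHO-K1 cells stably expressing KCNQ1. Medium: assay buffer for compound exposure, DMSO matched across wells. Timing: 37 °C overnight plating, 90-min dark dye load, 20-min compound pretreatment. Signal: kinetic FluxOR fluorescence, 10 s baseline plus 110 s post-stimulus.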
# KCNK3 inh: human KCNK3 channel inhibition, primary screen; O14649; B-score at 10 µM; AID 602410; CHO-KCNK3 thallium flux, FluxOR fluorescence; active compounds read low; 0.84% of 340,000 active;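 active = B-score under library mean minus 4 SD, starting fluorescence ratio at most library mean plus 5 SD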;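 note: more negative B-score means stronger inhibition of thallium flux through KCNK3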
# Target sequence (O14649 whole entry, looked up): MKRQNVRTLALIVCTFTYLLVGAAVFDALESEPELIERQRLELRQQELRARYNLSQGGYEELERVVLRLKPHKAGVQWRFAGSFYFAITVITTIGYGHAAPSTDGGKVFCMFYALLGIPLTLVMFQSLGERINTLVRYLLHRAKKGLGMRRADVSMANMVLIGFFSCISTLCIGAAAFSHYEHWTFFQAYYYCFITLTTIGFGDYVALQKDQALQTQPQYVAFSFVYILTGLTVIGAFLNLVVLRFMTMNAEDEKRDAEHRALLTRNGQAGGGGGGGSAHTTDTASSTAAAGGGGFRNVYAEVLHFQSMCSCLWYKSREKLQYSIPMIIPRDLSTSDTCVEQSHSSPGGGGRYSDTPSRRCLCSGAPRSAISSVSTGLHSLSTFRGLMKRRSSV
# KCNK9 inh: blocks the human KCNK9 two-pore domain potassium channel; Q9NPC2; HEK293 KCNK9, FluxOR thallium flux fluorescence; active compounds read low; B-score at 10 µM; 1.2% of 310,000 active; AID 488922;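 active = ratio B-score over 3 SD below the library mean, with starting fluorescence within 5 SD of its mean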;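 note: negative B-score means less thallium flux so channel inhibition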
# Numbers stand for hits; - = inactive; . = no result given.
SMILES,Kir21 inh,KCNQ1 block,hERG protect,KCNQ1 act,KCNK3 inh,KCNK9 inh
COc1ccc(CCNCc2ccc(OCc3ccccc3)cc2)cc1,-5.4,-,-,-,-,-
CCOc1cc(CNCCO)cc(Br)c1OCc1ccccc1,-16,-,-,-,-,-
COc1ccc(CN(C)CC2CCCN(CCc3ccc(Cl)cc3)C2)cc1OC (configuration not stated),-,-,-,-,-,-
O=C1C(Cc2ccccc2)Nc2ncnc(N3CCc4ccccc4C3)c2N1Cc1ccc(Br)cc1 (configuration not stated),-,-,-,-,.,-7.73
CC(=O)C1CCC2C3CC=C4CC(SC(=N)N)CCC4(C)C3CCC12C (configuration not stated),.,.,.,.,-9.2,.
CN(Cc1cnn(C)c1)C(=O)c1cc(COc2c(F)cccc2F)on1,-,-,-,-,-,-
Cc1ccc(OCc2cc(C(=O)N3CCCC3)no2)cn1,-,-,-,-,-,-
CC(=O)Nc1cccc(C(=O)/C=C/c2ccc(Br)cc2)c1,-6,-,-,-,-,-
Cc1cc(C(F)(F)F)n(-c2nc(C(=O)N/N=C/c3ccc(F)cc3)cs2)n1,-,-,-,-,-,-
O=C(Nc1ccccc1)c1nc2ccccc2s1,-,-,-,-,-,-
CCc1cc(=O)[nH]c(SCc2ccc(C)cc2)n1,-,-,4.9,-,-,-
CNC(=S)/N=C/NOCc1ccc(Cl)cc1Cl,-,8,-,-,-,-
O=S(=O)(c1ccccc1)N1CCCC1c1cccs1 (configuration not stated),-5.44,-,-,-,-,-
c1ccc(CCNCCCOc2cccc3ccccc23)cc1,-16,-,-,-,-,-
CCOc1cc(C)cc2oc(=O)cc(-c3ccccc3)c12,-,-,-,-,-,-7
CSC1=NC(C(Cl)(Cl)Cl)N=C(c2ccccc2)N1 (configuration not stated),-,-,8.6,-,-,-
COc1ccc(Cl)cc1NC(=O)CN(C)C(=O)Cc1ccsc1,-,-,-,-,-,-
COc1cccc(NC(=O)N2CCC(NC(=O)c3ccco3)CC2)c1,-,-,-,-,-,-
CN1CCCN(c2ncnc3scc(-c4ccc(F)cc4)c23)CC1,-,-,-,-,-,-
CCCN1C(=O)/C(=C/c2c(N3CCNC(=O)C3CC(=O)OCC)nc3c(C)cccn3c2=O)SC1=S (configuration not stated),-,-,-,-,-,-
COc1ccc(OC)c(NC(=O)C(=O)NNC(=O)C23CC4CC(CC(C4)C2)C3)c1,-,-,65.2,10,-,-
O=C(CN1CCCC1c1cccs1)N1CCN(S(=O)(=O)c2cccc(F)c2)CC1 (configuration not stated),.,.,.,.,-,.
CNC(=O)c1[nH]cnc1C(=O)NCC(=O)OCc1ccccc1,-,-,-,-,-,-
O=C(NCCc1nccs1)C1CCC(=O)N(CCc2ccc(Cl)cc2)C1 (configuration not stated),-,-,-,-,-,-
CN1CCCc2cc3c(C(F)(F)F)cc(=O)oc3nc21,-,11,-,-,-,-
SMILES,Kir21 inh,KCNQ1 block,hERG protect,KCNQ1 act,KCNK3 inh,KCNK9 inh
Cc1ccc(C)c(N2CCN(CCCNC(=O)Cn3cc4c(n3)CCC(C)C4)CC2)c1 (configuration not stated),-4.7,-,-,-,-,-
C=C[C@](C)(CC[C@@]1(C)C(C)CC(OC2OC(C)C(OC3OC(COC(C)=O)C(O)C(O)C3O)C(O)C2O)[C@@]2(C)C(C)=CCCC12)OC1OC(C)C(O[C@@H]2O[C@@H](C)C(O)C(O)[C@H]2O)C(O)C1O (some centres not stated),.,.,.,.,-,.
CN(C)c1ccc(C(c2ccc(N(C)C)cc2)c2ccc([N+](=O)[O-])cc2)cc1,-,-,-,-,-,-7.8
CCOc1ccc(-n2c(-c3ccccc3)c[n+]3c2CCCCC3)cc1,-,8,-,-,-,-
Fc1ccccc1OCCCCSc1ncccn1,-,-,-,-,-,-
COc1ccc(/C=N/NC(=O)c2ccn[nH]2)cc1COc1ccc([N+](=O)[O-])c(C)c1,-,6,-,-,-,-
CC1CCCC(C)N1C(=O)COC(=O)c1ccc(Br)o1 (configuration not stated),.,.,.,.,-,.
CCCCN(C(=O)c1c(C)noc1C)c1c(N)n(CCC)c(=O)[nH]c1=O,.,.,.,.,-,.
Cc1nn(-c2ccccn2)c2c1C(c1ccccc1Cl)C1=C(N2)c2ccccc2C1=O (configuration not stated),-,-,-,-,-,-7.02
COC(CN(C)C(=O)c1cn(C)c2ccc(S(=O)(=O)N(C)C3CCCCC3)cc2c1=O)OC,-,-,-,-,-,-
CCC(=O)N1CCN(c2ccc(NC(=O)c3cc4ccccc4o3)cc2Cl)CC1,-,-,-,-,-,-
OC(CNCc1ccccc1F)COc1cccc2ccccc12 (configuration not stated),-6.9,-,-,-,-,-
Cc1ccc2[nH]c(O)c(N=NC(N)=S)c2c1,-,-,-,-,-,-
S=C(NCCCN1CCOCC1)Nc1ccc(Nc2ccccc2)cc1,-,-,-,-,-,-
COc1ccc(OCc2cc(C(=O)N3CCCCCCC3)no2)c(Cl)c1,-,-,-,-,-,-
CC(=O)c1ccc(NC(=O)C(C)N(C)CC(=O)Nc2ccc(Cl)cc2)cc1 (configuration not stated),-,-,-,-,-,-
CSc1nc2sc3c(c2c(=S)[nH]1)CC(C)(C)OC3,-,-,56,82,-,-
Cc1ccc(NC(=O)c2ccccc2OCC(=O)Nc2ccccc2F)cc1S(=O)(=O)N(C)C,.,.,.,.,-9.6,.
CNC[C@H](O)c1cccc(O)c1,-,-,-,-,-,-
CCOCCOCN(C#N)c1nc(OC)nc(N(C)C)n1,-,-,48.9,-,-,-
COCc1cc(C)nc(Sc2nc3c(c(=O)n(C)c(=O)n3C)n2C)c1C#N,-,-,-,-,-,-
O=[N+]([O-])/C=C\c1ccc(N2CCCC2)c(F)c1,-,-,-,-,-9.6,-
O=c1cc(-c2c(F)c(F)c(F)c(F)c2F)oc2ccccc12,-,-,19,24,-,-
COc1cc(/C=C2\SC(=S)N(NC(=O)c3ccccc3O)C2=O)ccc1O,-,6,-,-,-,-
COC(=O)c1ccc(CSc2nc3ccccc3c(=O)n2CC(C)C)o1,-,-,-,-,-,-7.3
COC(=O)c1ccccc1NC(=O)CSc1nnc(-c2cccnc2)o1,-,-,-,-,-,-
